Experimental data taken from ChEMBL document CHEMBL5724801, “EUbOPEN Chemogenomics Library - Multiplex” (2024).
Values joined by “and” are separate entries in the source; they are usually repeats but may differ in a detail not shown here. Equal entries are not always repeated.

Tested on: Fibroblast
Assay: Multiplex assay against human fibroblast
Format: toxicity, cell-based
How it was run: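 Imaging took place on a CQ1 microscope at 37°C and 5% CO2 once compound had been added to live cells stained at seeding with Hoechst33342, BioTracker Green Microtubule Cytoskeleton Dye, MitoTracker Red and Annexin V Alexa Fluor 680. CellPathfinder machine-learning gating classed cells as Hoechst high-intensity objects or normal cells, classed normal cells as having healthy, pyknosed or fragmented nuclei, and classed pyknosed cells as mitotic or apoptotic. Tubulin, mitochondrial-mass and membrane-permeability phenotypes are per cents of the healthy-nucleus cells.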

[1] = 12 h, 1 µM, compound concentration 1 uM
[2] = 12 h, 10 µM, compound concentration 10 uM
[3] = 24 h, 1 µM, compound concentration 1 uM
[4] = 24 h, 10 µM, compound concentration 10 uM
[5] = 48 h, 1 µM, compound concentration 1 uM
[6] = 48 h, 10 µM, compound concentration 10 uM

## CC(=O)Nc1cccc2c1c(Sc1ccc(Cl)cc1)c(C)n2CC(=O)O [AZD1981]
[1]
  Population Apoptotic (%): 27% and 37%
  Population Fragmented Nuclei (%): 18% and 31%
  Population Healthy Nuclei (%): 61% and 47%
  Population Hoechst High Intensity Objects (%): 1% and 3%
  Population Mitochondria Different-Phenotype (%): 9% and 7%
  Population Mitotic Cells (%): 72% and 62%
  Population Normal (%): 98% and 96%
  Population Pyknosed Nuclei (%): 19% and 21%
  Population Tubulin-Different-Phenotype (%): 33% and 55%
  Total Cell Count: 173 and 118
[2]
  Population Apoptotic (%): 40% and 33%
  Population Fragmented Nuclei (%): 16% and 35%
  Population Healthy Nuclei (%): 64% and 42%
  Population Hoechst High Intensity Objects (%): 3% and 4%
  Population Membrane Permeable-Phenotype (%): 2% and 8%
  Population Mitochondria Different-Phenotype (%): 3% and 0%
  Population Mitotic Cells (%): 60% and 66%
  Population Normal (%): 96% and 95%
  Population Pyknosed Nuclei (%): 19% and 22%
  Population Tubulin-Different-Phenotype (%): 24% and 35%
  Total Cell Count: 133 and 112
[3]
  Population Apoptotic (%): 53% and 36%
  Population Fragmented Nuclei (%): 19% and 30%
  Population Healthy Nuclei (%): 63% and 53%
  Population Hoechst High Intensity Objects (%): 6% and 3%
  Population Membrane Permeable-Phenotype (%): 2% and 7%
  Population Mitochondria Different-Phenotype (%): 2% and 7%
  Population Mitotic Cells (%): 46% and 63%
  Population Normal (%): 93% and 96%
  Population Pyknosed Nuclei (%): 16% and 15%
  Population Tubulin-Different-Phenotype (%): 28% and 53%
  Total Cell Count: 168 and 128
[4]
  Population Apoptotic (%): 41% and 55%
  Population Fragmented Nuclei (%): 13% and 36%
  Population Healthy Nuclei (%): 68% and 43%
  Population Hoechst High Intensity Objects (%): 4% and 6%
  Population Mitochondria Different-Phenotype (%): 5% and 0%
  Population Mitotic Cells (%): 58% and 45%
  Population Normal (%): 95% and 93%
  Population Pyknosed Nuclei (%): 18% and 20%
  Population Tubulin-Different-Phenotype (%): 17% and 40%
  Total Cell Count: 135 and 104
[5]
  Population Apoptotic (%): 54% and 57%
  Population Fragmented Nuclei (%): 23% and 34%
  Population Healthy Nuclei (%): 61% and 54%
  Population Hoechst High Intensity Objects (%): 6% and 3%
  Population Membrane Permeable-Phenotype (%): 1% and 8%
  Population Mitochondria Different-Phenotype (%): 6% and 2%
  Population Mitotic Cells (%): 45% and 42%
  Population Normal (%): 93% and 96%
  Population Pyknosed Nuclei (%): 15% and 11%
  Population Tubulin-Different-Phenotype (%): 33% and 52%
  Total Cell Count: 171 and 129
[6]
  Population Apoptotic (%): 64% and 40%
  Population Fragmented Nuclei (%): 21% and 43%
  Population Healthy Nuclei (%): 64% and 42%
  Population Hoechst High Intensity Objects (%): 4%
  Population Membrane Permeable-Phenotype (%): 0% and 11%
  Population Mitochondria Different-Phenotype (%): 2% and 0%
  Population Mitotic Cells (%): 35% and 60%
  Population Normal (%): 95%
  Population Pyknosed Nuclei (%): 13% and 15%
  Population Tubulin-Different-Phenotype (%): 25% and 54%
  Total Cell Count: 134 and 105

## Cc1cc(Nc2ncc(Cl)c(Nc3ccccc3S(=O)(=O)C(C)C)n2)c(OC(C)C)cc1C1CCNCC1 [CERITINIB]
[1]
  Population Apoptotic (%): 11.76% and 21.15%
  Population Fragmented Nuclei (%): 7.37% and 5.85%
  Population Healthy Nuclei (%): 53.46% and 68.78%
  Population Hoechst High Intensity Objects (%): 0%
  Population Membrane Permeable-Phenotype (%): 4.31% and 0.71%
  Population Mitochondria Different-Phenotype (%): 43.1% and 31.21%
  Population Mitotic Cells (%): 88.24% and 78.85%
  Population Normal (%): 100%
  Population Pyknosed Nuclei (%): 39.17% and 25.37%
  Population Tubulin-Different-Phenotype (%): 63.79% and 60.99%
  Total Cell Count: 217 and 205
[2]
  Population Apoptotic (%): 42.37% and 52.35%
  Population Fragmented Nuclei (%): 13.51% and 3.96%
  Population Healthy Nuclei (%): 22.7% and 22.28%
  Population Hoechst High Intensity Objects (%): 0%
  Population Mitochondria Different-Phenotype (%): 7.14% and 6.67%
  Population Mitotic Cells (%): 57.63% and 47.65%
  Population Normal (%): 100%
  Population Pyknosed Nuclei (%): 63.78% and 73.76%
  Population Tubulin-Different-Phenotype (%): 38.1% and 77.78%
  Total Cell Count: 185 and 202
[3]
  Population Apoptotic (%): 20% and 32.43%
  Population Fragmented Nuclei (%): 9.43% and 7.69%
  Population Healthy Nuclei (%): 68.03% and 74.52%
  Population Hoechst High Intensity Objects (%): 0%
  Population Membrane Permeable-Phenotype (%): 4.22% and 0%
  Population Mitochondria Different-Phenotype (%): 29.52% and 27.74%
  Population Mitotic Cells (%): 80% and 67.57%
  Population Normal (%): 100%
  Population Pyknosed Nuclei (%): 22.54% and 17.79%
  Population Tubulin-Different-Phenotype (%): 62.05% and 63.23%
  Total Cell Count: 244 and 208
[4]
  Population Apoptotic (%): 65.28% and 58.33%
  Population Fragmented Nuclei (%): 19.9% and 22.16%
  Population Healthy Nuclei (%): 43.37% and 59.28%
  Population Hoechst High Intensity Objects (%): 0%
  Population Mitochondria Different-Phenotype (%): 12.94% and 7.83%
  Population Mitotic Cells (%): 34.72% and 41.67%
  Population Normal (%): 100%
  Population Pyknosed Nuclei (%): 36.73% and 18.56%
  Population Tubulin-Different-Phenotype (%): 37.65% and 81.74%
  Total Cell Count: 196 and 194
[5]
  Population Fragmented Nuclei (%): 13.85% and 7.43%
  Population Healthy Nuclei (%): 77.7% and 84.65%
  Population Hoechst High Intensity Objects (%): 0%
  Population Membrane Permeable-Phenotype (%): 1.74% and 1.75%
  Population Mitochondria Different-Phenotype (%): 11.74% and 9.94%
  Population Mitotic Cells (%): 88% and 50%
  Population Normal (%): 100%
  Population Pyknosed Nuclei (%): 8.45% and 7.92%
  Population Tubulin-Different-Phenotype (%): 36.09% and 50.88%
  Total Cell Count: 296 and 202
[6]
  Population Apoptotic (%): 73.33% and 50%
  Population Fragmented Nuclei (%): 20.63% and 58.73%
  Population Healthy Nuclei (%): 71.43% and 38.1%
  Population Hoechst High Intensity Objects (%): 0%
  Population Mitotic Cells (%): 26.67% and 50%
  Population Normal (%): 100%
  Population Pyknosed Nuclei (%): 7.94% and 3.17%
  Population Tubulin-Different-Phenotype (%): 31.85% and 58.33%
  Total Cell Count: 189

## CN1C[C@H](C(=O)N[C@]2(C)O[C@@]3(O)[C@@H]4CCCN4C(=O)[C@H](Cc4ccccc4)N3C2=O)C[C@@H]2c3cccc4[nH]cc(c34)C[C@H]21.CS(=O)(=O)O [DIHYDROERGOTAMINE MESYLATE]
[1]
  Population Apoptotic (%): 25% and 47%
  Population Fragmented Nuclei (%): 13% and 32%
  Population Healthy Nuclei (%): 70% and 51%
  Population Hoechst High Intensity Objects (%): 1% and 7%
  Population Membrane Permeable-Phenotype (%): 1% and 6%
  Population Mitochondria Different-Phenotype (%): 1% and 5%
  Population Mitotic Cells (%): 75% and 52%
  Population Normal (%): 98% and 92%
  Population Pyknosed Nuclei (%): 16%
  Population Tubulin-Different-Phenotype (%): 23% and 31%
  Total Cell Count: 127 and 155
[2]
  Population Apoptotic (%): 57% and 31%
  Population Fragmented Nuclei (%): 27% and 33%
  Population Healthy Nuclei (%): 65% and 45%
  Population Hoechst High Intensity Objects (%): 0% and 8%
  Population Membrane Permeable-Phenotype (%): 0% and 2%
  Population Mitochondria Different-Phenotype (%): 5% and 0%
  Population Mitotic Cells (%): 42% and 68%
  Population Normal (%): 100% and 91%
  Population Pyknosed Nuclei (%): 7% and 21%
  Total Cell Count: 92 and 114
[3]
  Population Apoptotic (%): 38% and 47%
  Population Fragmented Nuclei (%): 14% and 30%
  Population Healthy Nuclei (%): 75% and 56%
  Population Hoechst High Intensity Objects (%): 1% and 4%
  Population Membrane Permeable-Phenotype (%): 0% and 7%
  Population Mitochondria Different-Phenotype (%): 0% and 3%
  Population Mitotic Cells (%): 61% and 52%
  Population Normal (%): 98% and 95%
  Population Pyknosed Nuclei (%): 10% and 13%
  Population Tubulin-Different-Phenotype (%): 18% and 50%
  Total Cell Count: 130 and 149
[4]
  Population Apoptotic (%): 55% and 31%
  Population Fragmented Nuclei (%): 17% and 35%
  Population Healthy Nuclei (%): 72% and 43%
  Population Hoechst High Intensity Objects (%): 1% and 5%
  Population Membrane Permeable-Phenotype (%): 0% and 6%
  Population Mitochondria Different-Phenotype (%): 1% and 0%
  Population Mitotic Cells (%): 44% and 68%
  Population Normal (%): 98% and 94%
  Population Pyknosed Nuclei (%): 10% and 20%
  Total Cell Count: 89 and 113
[5]
  Population Apoptotic (%): 57% and 53%
  Population Fragmented Nuclei (%): 20% and 38%
  Population Healthy Nuclei (%): 68% and 50%
  Population Hoechst High Intensity Objects (%): 1% and 5%
  Population Membrane Permeable-Phenotype (%): 0% and 6%
  Population Mitochondria Different-Phenotype (%): 2% and 6%
  Population Mitotic Cells (%): 42% and 46%
  Population Normal (%): 98% and 94%
  Population Pyknosed Nuclei (%): 10% and 11%
  Population Tubulin-Different-Phenotype (%): 30% and 48%
  Total Cell Count: 134 and 139
[6]
  Population Apoptotic (%): 63% and 76%
  Population Fragmented Nuclei (%): 21% and 44%
  Population Healthy Nuclei (%): 65% and 44%
  Population Hoechst High Intensity Objects (%): 3%
  Population Membrane Permeable-Phenotype (%): 1% and 11%
  Population Mitochondria Different-Phenotype (%): 3% and 5%
  Population Mitotic Cells (%): 36% and 23%
  Population Normal (%): 96%
  Population Pyknosed Nuclei (%): 12% and 10%
  Population Tubulin-Different-Phenotype (%): 20% and 55%
  Total Cell Count: 91 and 126
